B1: Osa-1-4 twister ribozyme (parent)
chain: CCGCCUAACACUGCCAAUGCCGGUCCCAAGCCCGGAUAAAAGUGGAGGGGGCGG

Variants of: B1
Test: self-cleavage, relative activity (ratio to wild type); higher = more cleavage; co-transcriptional
How it was run: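 Relative activity is the fraction cleaved divided by that of the wild-type ribozyme. The library came from a DNA template for a 54-nucleotide Oryza sativa twister ribozyme, doped at the 48 positions downstream of the cleavage site with 97 % wild-type base and 1 % of each other base. After 2 h of in vitro transcription at 37 °C with co-transcriptional self-cleavage, the RNA was reverse-transcribed with a template-switching oligonucleotide, amplified by PCR and deep-sequenced, and reads with or without upstream sequence gave the cleavage status.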

Variant | self-cleavage
G45A U12C | 0.09
G45A U12A | 0.09
G45A U12G | 0.07
G45C G49U | 0.03
G45C G49C | 0.04
G45C G49A | 0.04
G44A G49A | 0.07
G44A G49U | 0.07
G44A G49C | 0.06
G44C G45A | 0.14
G44C G45U | 0.07
G44C G45C | 0.08
G44U G48C | 0.07
G44U G48A | 0.06
G44U G48U | 0.07
G44C U37G | 1.02
G44C U37A | 0.71
G44C U37C | 1
G44C U12C | 0.31
G44C U12A | 0.4
G44C U12G | 0.08
G45U G54C | 0.06
G45U G54A | 0.1
G45U G54U | 0.2

Variant | self-cleavage
G45U U24G | 0.02
G45U U24C | 0.04
G45U U24A | 0.04
G45A G53A | 0.09
G45A G53C | 0.05
G45A G53U | 0.07
G44C U43C | 0.73
G44C U43G | 0.07
G44C U43A | 0.74
A46C C25U | 0.05
A46C C25A | 0.03
A46C C25G | 0.02
G45U G50C | 0.07
G45U G50A | 0.12
G45U G50U | 0.09
G45C G47U | 0.05
G45C G47C | 0.05
G45C G47A | 0.05
G45A G47U | 0.06
G45A G47C | 0.05
G45A G47A | 0.06
A46C | 0.09
G44C G53U | 0.38
G44C G53C | 0.09

Variant | self-cleavage
G44C G53A | 0.81
G44A G54U | 0.94
G44A G54C | 0.93
G44A G54A | 0.92
A46C C26U | 0.05
A46C C26A | 0.02
A46C C26G | 0.02
G42U G48C | 0.03
G42U G48U | 0.03
G42U G48A | 0.03
G45A G48U | 0.05
G45A G48C | 0.04
G45A G48A | 0.06
G44A G53U | 0.47
G44A G53C | 0.1
G44A G53A | 0.83
A46C C20A | 0.04
A46C C20U | 0.07
A46C C20G | 0.03
G44A G45U | 0.07
G44A G45C | 0.07
G44A G45A | 0.16
G42U G44U | 0.15
G42U U12G | 0.06

Variant | self-cleavage
G42U U12C | 0.05
G42U U12A | 0.06
G45C G53U | 0.06
G45C G53A | 0.06
G45C G53C | 0.05
A46C A8C | 0.03
A46C A8G | 0.02
A46C A8U | 0.03
G44U G45C | 0.06
G44U G45U | 0.08
G44U G45A | 0.1
G44A G48A | 0.07
G44A G48U | 0.06
G44A G48C | 0.06
G42U U37G | 0.15
G42U U37A | 0.09
G42U U37C | 0.11
G42U G45U | 0.04
G42U G45C | 0.03
G42U G45A | 0.05
G42U G54U | 0.37
G42U G54C | 0.15
G42U G54A | 0.14
G42U U18C | 0.23

Variant | self-cleavage
G42U U18A | 0.29
G42U U18G | 0.28
G44C U18C | 0.83
G44C U18G | 0.64
G44C U18A | 0.88
G44A U43A | 0.88
G44A U43G | 0.67
G44A U43C | 0.1
G44U U18G | 0.64
G44U U18C | 0.69
G44U U18A | 0.83
G45C G50C | 0.07
G45C G50A | 0.08
G45C G50U | 0.06
G44A | 0.97
G44C | 0.98
G44U | 0.93
A46C G23C | 0.02
A46C G23A | 0.04
A46C G23U | 0.03
G45A U24C | 0.05
G45A U24G | 0.02
G45A U24A | 0.03
G45A G50U | 0.13

Variant | self-cleavage
G45A G50C | 0.06
G45A G50A | 0.23
G42U G50A | 0.32
G42U G50C | 0.1
G42U G50U | 0.12
G44C G47C | 0.11
G44C G47U | 0.16
G44C G47A | 0.19
G44U U12A | 0.11
G44U U12C | 0.43
G44U U12G | 0.15
G45U U12A | 0.06
G45U U12G | 0.07
G45U U12C | 0.06
G45U | 0.17
G45A | 0.52
G45C | 0.06
G45A G51C | 0.06
G45A G51U | 0.07
G45A G51A | 0.12
A46C C32G | 0.03
A46C C32U | 0.04
A46C C32A | 0.03
G45C G51A | 0.06

Variant | self-cleavage
G45C G51U | 0.05
G45C G51C | 0.05
A46C C21U | 0.06
A46C C21A | 0.06
A46C C21G | 0.03
G44C G50C | 0.81
G44C G50U | 1
G44C G50A | 0.5
G42U G53A | 0.1
G42U G53U | 0.08
G42U G53C | 0.05
G44U G53A | 0.75
G44U G53U | 0.3
G44U G53C | 0.08
G44C G54U | 0.92
G44C G54C | 0.92
G44C G54A | 0.89
G45A G54C | 0.1
G45A G54U | 0.34
G45A G54A | 0.15
G42U U43C | 0.09
G42U U43A | 0.08
G42U U43G | 0.09

— the RNAGym collection of RNA variant scans (doi:10.1002/anie.201605470)
